# Sampled rows, rich in hits. Any-hit rate of the full collection: about 6.4%.
# Lung fibro prol: blocks proliferation of human lung fibroblasts; LL 47 human lung fibroblast viability, ATP luminescence; active compounds read low; viability, % at 10 µM; 85,000 compounds, 1.1% hits; AID 719;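 active = viability at or below 50% in the single dose screen; inactive = viability above 50%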;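 note: compound exposure lasted 72 h before the ATP readout; 100% = median luminescence of untreated cell-only wells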
#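 Material: Human LL 47 lung fibroblast cells | Input: 1,150 cells/well | Buffer or medium: IMEM plus 15% FBS | Compound dosing: 0.1% DMSO in all compound wells | Times: Overnight cell rest, 72 h compound treatment at 37 °C | Signal: CellTiter-Glo luminescence measuring cellular ATP | Measure: % viability versus median cells-only luminescence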
# Ecoli tolC: E. coli tolC mutant growth inhibition; E. coli BW25113 tolC mutant growth, OD615; growth inhibition, % at 10 µM (by protocol); 65,000 compounds, 2.2% hits; AID 573;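 active = growth inhibition at or above a cutoff equal to the mean over every tested compound plus 3 SD, cut at about 60% in these data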;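 note: growth measured after 20 h incubation at 37 °C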
#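 test system = E. coli BW25113 ΔtolC::kan bacteria | medium = LB with kanamycin 50 µg/mL | signal = OD at 615 nm | schedule = 37 °C, 20 h exposure | evaluation = % inhibition of E. coli growth | compound dosing = one dose of 10 µM final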
# H69AR growth 86K: blocks growth of human H69AR lung tumor cells. viability, % at 10 µM. H69AR lung tumor viability, ATP luminescence, 72 h; active compounds read low. 85,000 compounds, 6% hits;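 active = viability at or below 40%; inactive = viability above 40%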;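 note: multidrug resistant small cell line overexpressing MRP-1 efflux transporter; 100% = mean luminescence of untreated control wells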
# Jurkat tox 60K: cytotoxicity toward Jurkat cells | Jurkat E6.1 viability, ATP luminescence, 48 h | inhibition, % at 4 µM | 56,000 compounds, 1.2% hits | AID 463;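 active = inhibition above the mean inhibition of all tested compounds plus 3 SD, cut at about 28% in these data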
# Ecoli WT expand: E. coli BW25113 growth inhibition, expanded screen | OD600 absorbance | 98,000 compounds, 0.15% hits | growth inhibition, % at 100 µM;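 active = growth inhibition above about 50% at one test dose, limit read from the data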;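 note: growth measured after 20 h incubation at 37 °C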
# HUVEC prolif 384: inhibitors of human endothelial cell proliferation; HUVEC proliferation, CellTiter-Glo luminescence, 72 h; active compounds read low; viability, % at 10 µM (by protocol); 86,000 compounds, 1.1% hits; AID 648;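 active = viability at or below 30%; inactive = viability above 30%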;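 note: 100% = median luminescence of DMSO-only cell control wells on each plate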
# * = called active by the depositor; / = no result given.
SMILES,Lung fibro prol,Ecoli tolC,H69AR growth 86K,Jurkat tox 60K,Ecoli WT expand,HUVEC prolif 384
Cc1cnc(Nc2nc3ccccc3o2)nc1C(=O)Nc1cccc(C(F)(F)F)c1,44.3*,50.6,1.3*,-11.5,-5.0,45.4
O=C(NCCOC(=O)c1ccc(Cl)cc1)c1cccnc1,99.2,/,97.0,/,1.0,89.7
CCC(C)(C)n1nnnc1CN1CCC(c2nc3ccc(C)cc3[nH]2)CC1,84.2,4.2,12.1*,-2.7,5.0,62.9
CCOc1cc(S(=O)(=O)NCc2ccco2)c(OCC)cc1-n1cnnn1,96.8,-0.6,88.1,-1.3,2.0,90.7
c1ccc(-c2cn3c4c(sc3n2)CCCC4)cc1,67.3,25.5,21.4*,12.4,2.0,52.4
CCOC(=O)c1[nH]c(C)c(C(=O)N2CCN(c3cccc(Cl)c3)CC2)c1C,97.1,10.6,83.9,-4.5,2.0,86.0
COc1ccc(/C=N\NC(=O)C2C(=O)NCC2c2ccccc2)cc1O (stereo not drawn),/,/,/,/,5.0,/
CCSc1nnc(NC(=O)c2nc(-c3ccccc3)n(-c3ccccc3)n2)s1,97.6,77.8*,72.1,3.1,-8.0,91.8
CC(C)(c1ccccc1)c1ccc(OCCCNCCO)cc1,66.4,/,0.9*,/,15.0,25.6*
Cc1ccc(NC(=O)C2C(c3ccccc3)C=CC(c3ccccc3)C2C(=O)O)cc1 (stereo not drawn),/,/,/,/,-3.0,/
O=C1c2cnccc2CN1Cc1ccccc1,104.9,/,87.2,/,2.0,93.5
COc1ccc(-n2nnnc2-c2ccccc2)cc1,60.0,/,19.8*,/,-4.0,58.4
CCCOc1ccccc1C1CC(=O)Nc2cc3c(cc21)OCCO3 (stereo not drawn),/,84.8*,/,97.6*,-7.0,/
Cc1cc(NC(=O)c2c(F)cccc2F)n(-c2nc3ccccc3[nH]2)n1,85.2,/,36.5*,/,-7.0,71.8
C=CCSc1nccc(-c2nn(-c3ccc(C)cc3)ccc2=O)n1,64.0,/,21.0*,/,-20.0,58.7
O=C(COC(=O)CCc1nc2ccccc2s1)Nc1cccc(S(=O)(=O)N2CCOCC2)c1,109.9,/,98.6,/,5.0,99.6
CCOC(=O)c1cnc(-n2nc(C)cc2C)nc1Nc1ccc(C)cc1,/,/,/,/,-20.0,/
CCC(C)C(NC(C)=O)C(=O)NC(=O)NC(c1ccccc1)c1ccccc1 (stereo not drawn),102.9,/,87.6,/,2.0,93.7
Cc1ccc(-n2c(C)cc(/C=c3/sc4nc5ccccc5n4c3=O)c2C)cc1,95.1,/,97.7,/,-7.0,120.2
CC1CCN(c2nc3ccccc3nc2C(C#N)S(=O)(=O)c2ccccc2)CC1 (stereo not drawn),88.1,76.4*,80.4,/,/,45.1
CCOC(=O)c1cnc(SCc2nc(N)nc(Nc3ccc(C)cc3)n2)nc1N,75.9,29.8,35.2*,7.0,5.0,96.8
COc1cc(OC)cc(C(=O)NCC(=O)N2CCC(C)CC2)c1,99.3,-7.8,99.3,-8.5,1.0,90.9
O=C1c2ccccc2-c2onc3ccc(Oc4ccccc4)c1c23,2.8*,/,2.1*,/,/,4.4*
COc1cc(C(=O)Nc2ccc(Br)cc2C(=O)c2cc(OC)c(OC)c(OC)c2)cc(OC)c1OC,/,/,/,/,3.0,/
O=C(Nc1ccc(F)cc1)c1nsc(Cl)c1Cl,99.8,/,37.1*,/,/,87.4
SMILES,Lung fibro prol,Ecoli tolC,H69AR growth 86K,Jurkat tox 60K,Ecoli WT expand,HUVEC prolif 384
CCCCCCC1NC(C(=O)O)CS1 (stereo not drawn),/,/,/,/,1.0,/
COc1ccccc1-c1cc(C(F)(F)F)nc(S(=O)(=O)CCCC(=O)N2CCOCC2)n1,3.2*,29.1,0.3*,61.9*,5.0,44.6
C=C(C)COc1ccc(-c2nc(N)ncc2Oc2ccccc2OCC)c(O)c1,96.9,16.8,75.1,7.5,-10.0,97.6
Cc1ccccc1-c1nc(CN2CCC(C(=O)NCCC3=CCCCC3)CC2)c(C)o1,76.2,65.1*,28.2*,2.3,16.0,4.8*
COc1ccc(Nc2ncnc3c2cnn3Cc2ccccc2)cc1,91.8,11.3,82.9,/,/,83.0
O=C(Nc1ccc2c(c1)OCO2)C1CCCCN1S(=O)(=O)c1ccccc1 (stereo not drawn),96.5,/,78.5,/,-3.0,91.2
CCSc1nccc(-c2nn(-c3ccc(C)cc3)ccc2=O)n1,66.9,/,18.4*,/,-7.0,58.3
CCCOC(=O)c1ccc(Oc2cn[nH]c2-c2ccc(OCC)cc2O)cc1,96.1,69.8*,2.7*,12.3,11.0,9.5*
c1ccc(Cn2nnc3c(N4CCCCCC4)ncnc32)cc1,77.0,53.6,66.2,23.7,4.0,80.0
Cc1ccc(N=c2oc3cc(O)ccc3cc2C(N)=O)cc1,82.2,18.0,39.4*,10.2,-2.0,47.4
CCOC(=O)c1[nH]c(C)c(C(=O)c2cc(F)ccc2F)c1C,56.8,27.2,29.8*,88.4*,2.0,50.1
Clc1ccc(-c2nc3cnccn3c2Nc2ccc3c(c2)OCO3)cc1,94.4,/,25.5*,/,6.0,91.1
COc1ccc2c(c1)c(=O)oc1c(C)c3occ(C)c3cc12,101.7,8.8,34.6*,-4.5,/,115.5
Cc1ccc(S(=O)(=O)Oc2ccc(/C=C3\N=C(c4cccc(C)c4)OC3=O)cc2)cc1,/,/,/,/,-11.0,/
COc1ccc(C2C=C(c3ccc(C)c(C)c3)Nc3ncnn32)c(OC)c1OC (stereo not drawn),62.2,5.5,25.0*,26.7,9.0,61.8
O=C1CCCCCN1CP(=O)(O)CCc1ccccc1,98.3,-10.4,95.7,8.3,-1.0,85.4
COC(=O)c1ccc(NC(=O)c2ccc(N(C)S(C)(=O)=O)cc2)cc1,95.8,15.8,75.2,30.9*,-2.0,95.4
COc1ccc(-c2noc(CCC(=O)N3CCN(Cc4ccccc4)CC3)n2)cc1,89.8,23.2,99.8,/,4.0,110.7
CC(C)Nc1ncnc2c1cnn2-c1ccccc1,100.3,-17.2,75.8,-5.3,10.0,81.5
Cc1ccc2oc(=O)n(CC(=O)O)c2c1,100.0,-32.4,96.7,-0.5,-5.0,102.9
CNC(=O)c1nn(-c2ccc(C)cc2)ccc1=O,/,/,/,/,10.0,/
Cc1nc(SCC(=O)OCc2ccccc2)c2c(=O)n(C)c(=O)n(C)c2n1,106.0,14.2,106.3,-0.5,2.0,99.2
CCC1(O)c2ccccc2-c2ncccc21 (stereo not drawn),102.5,/,98.3,/,2.0,96.2
COC(=O)C(NC(=O)c1ccccc1Cl)(Nc1ncc(S(=O)(=O)c2ccc([N+](=O)[O-])cc2)s1)C(F)(F)F (stereo not drawn),/,/,/,/,8.0,/
Cc1cc(N2CCCCC2)n2ncc(-c3ccccc3)c2n1,86.9,74.8*,38.2*,0.8,-5.0,81.0
CC(=O)c1c(C)[nH]c(C(=O)OCC(=O)Nc2ncc(Cl)c(C)c2Cl)c1C,/,9.0,85.3,2.9,-5.0,94.4
CC(Sc1ccc(Cl)cc1)C(=O)Nc1ccc(S(=O)(=O)N2CCOCC2)cc1 (stereo not drawn),86.0,/,64.0,/,-12.0,84.6
O=c1c2ccccc2sn1-c1ccc(S(=O)(=O)N2CCCCC2)cc1,37.3*,-2.4,43.5,1.2,/,62.1
O=C(Nc1ccc(S(=O)(=O)N2CCCc3ccccc32)cc1)C1CCCO1 (stereo not drawn),90.1,67.6*,53.3,-1.7,-11.0,77.4

# Source: PubChem BioAssay (several laboratories)
